What was measured:
[1] = tested on: Panel NCI-60 (60 carcinoma cell lines); assay: In vitro cytotoxic potency against NCI-60 human tumor cell line; assay type: functional
[2] = tested on: Panel NCI-60 (60 carcinoma cell lines); assay: In vitro cytotoxic potency against NCI-60 human tumor cell line was determined; assay type: functional
How it was run: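 Tested in the NCI primary in vitro human tumor cell screen. Potency was taken from the dose-response curves, which were also analysed for the differential cytotoxicity pattern typical of antimitotic standard agents.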

Tubulin = assay: In vitro inhibitory activity against tubulin polymerization (10 uM); assay type: protein-complex assay
Tubulin (Homo sapiens) = Tubulin (Homo sapiens) (UniProt P68371+Q9H4B7+P0DPH7+P68366+Q13509+Q71U36+P04350+Q3ZCM7+P07437+P68363+Q9BQE3+Q6PEY2+Q13885+Q9BVA1+Q9BUF5); assay: In vitro inhibition of binding of [3H]colchicine to tubulin at 50 mM.; assay type: protein-complex assay
Tubulin (Bos taurus) [3] = target: T1, Tubulin (Bos taurus) (UniProt Q6B856+Q862L2+Q862F3); assay: In vitro inhibition of binding of [3H]colchicine to tubulin (10 uM) at compound concentration of 50 mM; assay type: protein assay
Tubulin (Bos taurus) [4] = target: T1, Tubulin (Bos taurus); assay: In vitro inhibition of binding of [3H]colchicine to tubulin (10 uM) at compound concentration of 5 mM; assay type: protein assay

| Compound | GI50 [1] | further results |
| --- | --- | --- |
| COc1ccc2oc(-c3ccc(OC)c(OC)c3OC)cc(=O)c2c1 | 42 µM |  |
| COc1ccc(-c2cc(=O)c3c(OC)cccc3o2)c(OC)c1OC | 89 µM |  |
| COc1ccc(-c2cc(=O)c3c(O)cccc3o2)c(OC)c1OC | 45 µM |  |
| COc1ccc(-c2oc3cc(O)cc(O)c3c(=O)c2OC)cc1OCc1ccccc1 | 8.3 µM |  |
| COc1cc(OC)c(-c2cc(=O)c3c(O)c(OC)c(OC)c(OC)c3o2)cc1OC | 60 µM |  |
| COc1cc2oc(-c3ccc(O)cc3)cc(=O)c2c(OC)c1O | 62 µM |  |
| COc1ccc(-c2cc(=O)c3c(OC)c(OC)c(OC)c(OC)c3o2)cc1OC [NOBILETIN] | 40 µM |  |
| COc1ccc(-c2cc(=O)c3cc(O)ccc3o2)c(OC)c1OC | 30 µM |  |
| COc1ccc(-c2cc(=O)c3c(O)cc(O)cc3o2)cc1OC | 48 µM |  |
| COc1cc(-c2cc(=O)c3c(O)c(OC)c(OC)c(OC)c3o2)ccc1O | 22 µM |  |
| COc1ccc(-c2cc(=O)c3ccc(O)cc3o2)c(OC)c1OC | 58 µM |  |
| COc1cc2oc(-c3ccc(O)cc3)cc(=O)c2c(OC)c1OC | > 100 µM |  |
| COc1cc(-c2oc3c(OC)c(O)c(OC)c(O)c3c(=O)c2OC)cc(O)c1OC | 32 µM |  |
| O=c1c(O)c(-c2ccc(O)c(O)c2)oc2cc(O)ccc12 [FISETIN] | 18 µM |  |
| O=c1c(O)c(-c2cc(O)c(O)c(O)c2)oc2cc(O)cc(O)c12 [MYRICETIN] | 36 µM |  |
| COc1cc(OC)cc(-c2cc(=O)c3c(OC)c(OC)c(OC)c(OC)c3o2)c1 | 30 µM |  |
| COc1ccc(-c2cc(=O)c3c(OC)c(OC)c(OC)c(OC)c3o2)c(OC)c1 | 26 µM |  |
| COc1c(OC)c(OC)c2c(=O)cc(-c3ccc(NC(C)=O)cc3)oc2c1OC |  | GI50 [2]: > 100 µM |
| COc1ccc(-c2cc(=O)c3c(OC)c(OC)c(OC)c(OC)c3o2)cc1 [TANGERETIN] | 54 µM |  |
| COc1cc(O)c2c(=O)c(O)c(-c3ccc(OC)c(O)c3)oc2c1 [OMBUINE] | 37 µM |  |
| COc1cc(O)c2c(=O)c(OC)c(-c3ccc(OC)c(O)c3)oc2c1 [AYANIN] | 32 µM | IC50 (Tubulin): > 40 µM; inhibition (Tubulin (Homo sapiens)): 0% |
| COc1ccc(-c2oc3cc(O)c(OC)cc3c(=O)c2OC)cc1O | 19 µM |  |
| COc1cc(-c2oc3cc(OC)c(OC)c(O)c3c(=O)c2OC)ccc1O [CHRYSOSPLENOL B] | > 33 µM |  |
| COc1cc(-c2oc3c(OC)c(OC)cc(O)c3c(=O)c2OC)ccc1O [TERNATIN] | 9.5 µM | IC50 (Tubulin): > 40 µM; inhibition (Tubulin (Homo sapiens)): 0% |
| COc1cc(OC)c(-c2oc3ccccc3c(=O)c2O)c(OC)c1 | 5.9 µM | IC50 (Tubulin): 31 µM; inhibition (Tubulin (Homo sapiens)): 22% |
| COc1ccc(-c2cc(=O)c3c(O)c(O)c(OC)cc3o2)cc1O | > 100 µM |  |
| COc1ccc(-c2cc(=O)c3c(O)c(OC)c(O)cc3o2)cc1 [PECTOLINARIGENIN] | > 31 µM | IC50 (Tubulin): > 40 µM; inhibition (Tubulin (Homo sapiens)): 11% |

| Compound | GI50 [1] | further results |
| --- | --- | --- |
| COc1ccc(-c2cc(=O)c3c(OC)c(OC)c(OC)cc3o2)cc1 | 28 µM |  |
| COc1ccc(-c2cc(=O)c3c(O)c(OC)c(O)c(OC)c3o2)cc1 [NEVADENSIN] | 59 µM |  |
| COc1ccc(-c2oc3cc(OC)ccc3c(=O)c2O)cc1 | 4.2 µM |  |
| COc1ccc(-c2oc3cc(OC(C)=O)cc(OC(C)=O)c3c(=O)c2OC)cc1 | 15 µM |  |
| COc1cc(-c2cc(=O)c3ccccc3o2)cc(OC)c1OC | 18 µM | IC50 (Tubulin): > 40 µM; inhibition (Tubulin (Homo sapiens)): 0% |
| COc1ccc(OC)c(-c2cc(=O)c3c(OC)c(OC)c(OC)c(OC)c3o2)c1 | 24 µM |  |
| COc1ccc(-c2oc3c(OC)c(OC)c(OC)c(O)c3c(=O)c2OC)cc1O | 0.13 µM | IC50 (Tubulin): 0.83 µM; inhibition (Tubulin (Bos taurus) [3]): 89%; inhibition (Tubulin (Bos taurus) [4]): 59% |
| COc1ccc(-c2oc3c(OC)c(OC)c(OC)c(O)c3c(=O)c2OC)cc1OC | 7.1 µM | IC50 (Tubulin): > 40 µM; inhibition (Tubulin (Homo sapiens)): 4% |
| COc1ccc(-c2oc3cc(O)cc(O)c3c(=O)c2OC)cc1O | 1.7 µM | IC50 (Tubulin): 3 µM; inhibition (Tubulin (Bos taurus) [3]): 75%; inhibition (Tubulin (Bos taurus) [4]): 43% |
| COc1ccc(-c2oc3c(OC)c(OC)c(OC)c(OC)c3c(=O)c2OC)cc1OC [3,5,6,7,8,3',4'-HEPTAMETHOXYFLAVONE] | > 27 µM | IC50 (Tubulin): > 40 µM; inhibition (Tubulin (Homo sapiens)): 1% |
| COc1cc(OC)c2c(=O)c(OC)c(-c3ccc(OC)c(O)c3)oc2c1 | > 100 µM |  |
| COc1c(O)cc2oc(-c3ccc(O)cc3)cc(=O)c2c1O [HISPIDULIN] | 33 µM |  |
| COc1ccc(-c2oc3cc(OC)c(OC)c(OC)c3c(=O)c2O)cc1O | 14 µM | IC50 (Tubulin): > 40 µM; inhibition (Tubulin (Homo sapiens)): 2% |
| COc1ccc(-c2oc3cc(OC)c(O)c(OC)c3c(=O)c2OC)cc1O | 54 µM |  |
| COc1ccccc1-c1cc(=O)c2ccc(OC)c(OC)c2o1 | 55 µM |  |
| COc1cc(-c2cc(=O)c3c(O)c(OC)c(OC)c(OC)c3o2)cc(OC)c1OC [GARDENIN] | 19 µM | IC50 (Tubulin): > 40 µM; inhibition (Tubulin (Homo sapiens)): 0% |
| CCOc1cc(O)c2c(=O)c(OC)c(-c3ccc(OC)c(O)c3)oc2c1 | 12 µM |  |
| COc1ccc(-c2cc(=O)c3c(O)c(OC)c(O)cc3o2)cc1OC [EUPATILIN] | 15 µM | IC50 (Tubulin): > 40 µM; inhibition (Tubulin (Homo sapiens)): 6% |
| COc1c(OC)c(O)c2c(=O)cc(-c3ccc(O)c(O)c3)oc2c1OC [SIDERITIFLAVONE] | 4 µM |  |
| COc1ccc(-c2oc3cc(O)c(OC)c(O)c3c(=O)c2OC)cc1O [CENTAUREIDIN] | 0.24 µM | IC50 (Tubulin): 2 µM; inhibition (Tubulin (Bos taurus) [3]): 76%; inhibition (Tubulin (Bos taurus) [4]): 35% |
| COc1cc(-c2oc3c(OC)cc(OC)c(O)c3c(=O)c2OC)cc(OC)c1OC | 19 µM |  |
| COc1ccc(-c2oc3cc(O)cc(O)c3c(=O)c2OC)cc1 [ERMANIN] | 24 µM |  |
| COc1ccc(-c2cc(=O)c3c(OC)c(O)c(OC)cc3o2)cc1 | 43 µM |  |
| O=c1c(O)c(-c2c(O)cccc2O)oc2cc(O)cc(O)c12 | > 100 µM |  |
| COc1ccc(-c2cc(=O)c3c(O)c(OC)c(OC)c(OC)c3o2)cc1OC [5-DEMETHYLNOBILETIN] | 17 µM | IC50 (Tubulin): > 40 µM; inhibition (Tubulin (Homo sapiens)): 5% |
| COc1c(O)c(OC)c2oc(-c3ccc(O)c(O)c3)c(OC)c(=O)c2c1O | 20 µM |  |
| COc1ccc(-c2oc3ccccc3c(=O)c2O)cc1OC [3-HYDROXY-3',4'-DIMETHOXYFLAVONE] | 32 µM |  |

| Compound | GI50 [1] | further results |
| --- | --- | --- |
| COc1ccc2c(=O)cc(-c3ccc(OC)c(OC)c3OC)oc2c1 | 78 µM |  |
| COc1c(OC)c(OC)c2c(=O)cc(-c3ccc(OC(C)C)cc3)oc2c1OC | 11 µM |  |
| COc1ccc(-c2cc(=O)c3c(O)cc(O)cc3o2)c(OC)c1OC | 68 µM |  |
| COc1c(OC)c(OC)c(-c2cc(=O)c3c(OC)c(OC)c(OC)c(OC)c3o2)c(OC)c1OC | 36 µM |  |
| COc1cc(OC)c2c(=O)c(O)c(-c3ccc(OC)c(OC)c3)oc2c1 | 6.6 µM | IC50 (Tubulin): > 40 µM; inhibition (Tubulin (Homo sapiens)): 0% |
| COc1ccc(-c2oc3ccc(C)cc3c(=O)c2O)cc1 | 76 µM |  |
| COc1cc(O)c2c(=O)c(OC)c(-c3ccc(OC)c(OC)c3)oc2c1 [RETUSIN] | 65 µM |  |
| COc1cc(-c2oc3c(OC)c(O)c(OC)c(O)c3c(=O)c2OC)ccc1O | 27 µM | IC50 (Tubulin): > 40 µM; inhibition (Tubulin (Homo sapiens)): 6% |
| COc1c(C)c(O)c2c(=O)cc(-c3ccccc3)oc2c1C | > 100 µM |  |
| O=c1c(O)c(-c2ccc(O)c(O)c2)oc2cc(O)cc(O)c12 [QUERCETIN] | 60 µM |  |
| COc1ccc(-c2oc3cc(OC)c(OC)c(O)c3c(=O)c2O)cc1O | 4 µM | IC50 (Tubulin): > 40 µM; inhibition (Tubulin (Homo sapiens)): 9% |
| COc1ccc(-c2oc3cc(OC)cc(O)c3c(=O)c2OC)cc1 | 54 µM |  |
| COc1ccc(-c2cc(=O)c3c(O)cc(C)cc3o2)cc1OC | > 100 µM |  |
| COc1cc(-c2oc3c(OC)c(OC)c(OC)c(O)c3c(=O)c2OC)ccc1O | 7.6 µM | IC50 (Tubulin): > 40 µM; inhibition (Tubulin (Homo sapiens)): 0% |
| COc1ccc(-c2oc3cc(O)c(C)c(C)c3c(=O)c2OC)cc1O | 12 µM |  |
| COc1ccc(-c2oc3cc(O)c(OC)c(O)c3c(=O)c2O)cc1 [BETULETOL] | 4.1 µM |  |
| COc1ccc(-c2oc3c(O)c(OC)cc(O)c3c(=O)c2OC)cc1OC | > 100 µM |  |
| COc1cc(O)c2c(=O)c(O)c(-c3ccc(O)c(O)c3)oc2c1 [RHAMNETIN] | 8.9 µM |  |
| COc1ccc(-c2oc3cc(OC)c(C)c(C)c3c(=O)c2OC)cc1O | 44 µM |  |
| COc1ccc(-c2cc(=O)c3c(O)c(OC)c(O)cc3o2)cc1O | 6 µM |  |
| COc1cc(-c2cc(=O)c3c(OC)c(OC)c(OC)c(OC)c3o2)cc(OC)c1OC [HEPATAMETHOXYFLAVONE] | 32 µM |  |
| COc1cc(OC)c2c(=O)cc(-c3ccc(OC)c(OC)c3OC)oc2c1 | 79 µM |  |
| COc1cc(-c2oc3c(OC)c(O)c(OC)c(O)c3c(=O)c2OC)cc(OC)c1OC | 54 µM | IC50 (Tubulin): > 40 µM; inhibition (Tubulin (Homo sapiens)): 6% |
| COc1ccc2c(=O)c(O)c(-c3ccc(OC)c(OC)c3)oc2c1 | 5.5 µM | IC50 (Tubulin): > 40 µM; inhibition (Tubulin (Homo sapiens)): 0% |
| COc1cc2oc(-c3ccccc3)cc(=O)c2c(O)c1C | > 100 µM |  |
